Data: article PMC7966865 (Molecular Metabolism, 2021)

Key:
[1] = system: normal C57 mice / control mice (Foxo1 flox/flox); test: Pyruvate tolerance test; format: in vivo, mouse
[2] = system: endogenous FOXO1 target gene expression (G6pc, Pck1, Foxo1 mRNA) in primary hepatocytes; test: cAMP/Dex-induced gene expression; format: cell-based; conditions: primary mouse hepatocytes, insulin 100 nM, 6 h; for cAMP/Dex-induced G6pc mRNA expression / cAMP/Dex-induced Pck1 mRNA expression: FOXO1 inhibitors 10 μM; for effect on Foxo1 mRNA levels: cAMP + Dex, compound 10 10 μM
Summary of the method: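 Hepatocytes from 8–10-week-old male C57/BL6 mice, plated on collagen at 200,000 cells/well, recovered 4–5 h, then serum-reduced (1% FBS M199, G418) 15–16 h. Stimulation: cAMP 100 μM + dexamethasone 1 μM, with test compound (10 μM, or 10 nM–10 μM). q-RT-PCR normalized to Ppia. For IC50: 0% = unstimulated, 100% = cAMP + Dex; 3–6 wells/concentration; 4 experiments pooled; 4-parameter fit.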

[3] = system: liver-specific Foxo1 knockout (LKO) mice; test: Pyruvate tolerance test; format: in vivo, mouse; conditions: three doses
Summary of the method: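 Liver-specific Foxo1 knockout mice (Albumin-Cre; Foxo1 flox/flox), male and female, were randomized by body weight and fed glucose. They received three oral doses of test compound at 10 ml/kg (8 am, 5 pm, 8 am), at 16 mg/kg in Optiform Select #8 or 30 mg/kg in 5% DMSO/95% PEG-400. After fasting, they were given sodium pyruvate 2 g/kg i.p. in saline. Tail glucose was read at 0–120 min. N = 7–15; tested once.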

[4] = system: db/db mice; test: Chronic study in db/db mice; format: in vivo, mouse; conditions: for ALT / AST: 6-h-fasted plasma; for hepatic histology (H&E): after 10 days of treatment; for glucose levels during ITT: day 9, i.p. insulin 0.75U/kg, all time points; for HOMA-IR index (worsening of insulin resistance over the study) / HOMA-β: calculated from fasting glucose and insulin
Summary of the method: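 Male db/db mice (C57BL/6J background), 6–7 weeks old, were acclimated for 2 weeks and randomized by weight and glucose. They received vehicle, test compound or rosiglitazone (10 mg/kg in 0.5% methylcellulose) orally for 10 days. Body weight was recorded each morning before dosing. 6-h-fasted glucose and ELISA insulin on days 0, 5 and 10 gave HOMA-IR and HOMA-β. Fasted plasma ALT/AST were measured colorimetrically. N = 6–8.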

[5] = system: STZ-induced diabetic mice; test: Chronic study in streptozotocin; format: in vivo, mouse
Summary of the method: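 Male C57BL/6J mice received STZ 50 mg/kg i.p. in citrate buffer pH 4.5 for 5 days, until glucose reached 300–450 mg/dL, then were randomized. Human recombinant FGF21 was given s.c. at 0.45 mg/kg daily from day 1. Test compound in Solutol HS-15:saline (5:95) was given p.o. at 32 mg/kg/dose twice daily from day 4. Readings: 6-h-fasted plasma TG (colorimetric), body weight change day 10 vs day 0, and day-11 perigonadal fat weight. N = 5–6.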

[6] = system: pGK-FFluc; test: Non-specific activity: constitutive pGK-FFluc reporter in HEK293 cells; format: cell-based; conditions: Homo sapiens, HEK293, read-out: Non-specific activities pGK-FFluc IC50
Summary of the method: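 In the wild-type FOXO1 format, HEK293 cells in EMEM with 1% FBS were co-transfected with IRE-NanoLuc, constitutive pGK-firefly luciferase and the FOXO1-WT plasmid. Test compound was dosed right after transfection as a 10-point half-log series in duplicate, at 0.5% final DMSO. After 24 h, lysates were read by Nano-Glo Dual-Luciferase. Relative IC50 came from a four-parameter fit, with at least two experiments.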

[7] = Cell viability; format: cell-based; conditions: human
Summary of the method: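 HEK293 cells were seeded overnight in EMEM with 1% FBS and then transfected for reporter assays. Test compound was added right after transfection as a 10-point half-log dilution in duplicate, at 0.5% final DMSO. After 24 h at 37 °C, medium taken off the cells was assayed for lactate dehydrogenase activity by LDH-Glo luminescence. At least two independent experiments were run.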

[8] = system: pCMV-Rluc; test: Non-specific activity: constitutive pCMV-Rluc reporter in HEK293 cells; format: cell-based; conditions: Homo sapiens, HEK293, read-out: Non-specific activities pCMV-Rluc IC50
Summary of the method: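 HEK293 cells in EMEM with 1% FBS were co-transfected with IRE-firefly luciferase, constitutive CMV-Renilla luciferase and a forkhead factor or RFP control plasmid. Test compound was added immediately as a 10-point half-log series in duplicate, at 0.5% final DMSO. After 24 h, lysates were read by Dual-Glo luciferase. Relative IC50 came from a four-parameter fit, with at least two independent experiments.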

[9] = Mouse PK; format: in vivo
Summary of the method: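 Male ICR mice (N = 3 per route) were dosed with test compound in Solutol HS-15:saline (5:95 v/v), i.v. at 1 mg/kg or p.o. at 10 mg/kg. Blood was sampled at 0.083–24 h (8 time points) and processed to plasma. Plasma levels were measured by LC-MS/MS and used to calculate PK parameters.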

[10] = male, ICR, mouse, plasma, iv, 1 mg/kg
[11] = male, ICR, mouse, plasma, po, 10 mg/kg

In the case of CCn1cc(C(=O)O)c(=O)c2c(N)c(F)c(NC3CCCCC3)cc21 [AS1842856, reference compound], the “glucose excursion during PTT” value ([1]; 4-h-fasted mice, higher dose level (30 or 100 mg/kg/dose tested) p.o.) is reported as “significantly lowered glucose excursion”, the “glucose levels during PTT” value ([1]; overnight-fasted C57 mice and control mice, 30 mg/kg p.o., three doses) is reported as “able to reduce glucose levels” and the “cAMP/Dex-induced G6pc mRNA expression” value [2] is reported as “significantly suppressed”. The “cAMP/Dex-induced Pck1 mRNA expression” value [2] was “significantly suppressed” and the “glucose levels during PTT” value ([3]; liver Foxo1 knockouts, 30 mg/kg/dose p.o.) was “reduced glucose levels”.

With CN(CCOc1ccc(CC2SC(=O)NC2=O)cc1)c1ccccn1 (centres unmarked) [rosiglitazone, reference compound] the “plasma TG” value ([4]; male db/db mice, 6-h-fasted) was “reduced plasma TG”, the ALT ([4]; male db/db mice) was “not affected” and the AST ([4]; male db/db mice) was “not affected”. The “hepatic histology (H&E)” value ([4]; male db/db mice) was “exacerbated hepatic steatosis”, the “glucose levels during ITT” value ([4]; male db/db mice) was “significantly reduced glucose levels” and the body weight ([4]; male db/db mice, rosiglitazone 10 mg/kg, ten days) was “weight gain”. The “HOMA-IR index (worsening of insulin resistance over the study)” value ([4]; male db/db mice, ten days) was “staunched” and the HOMA-β ([4]; male db/db mice, ten days) was “tended to be improved”.

For insulin, the “effect on Foxo1 mRNA levels” value [2] was “did not affect”, the “cAMP/Dex-induced G6pc mRNA expression” value [2] was “significantly suppressed” and the “cAMP/Dex-induced Pck1 mRNA expression” value [2] was “significantly suppressed”.

With CN1CCN(c2ccc(C(=O)Nc3cc(-c4nc5ccccc5[nH]4)n[nH]3)cc2)CC1 [Compound 10, N-[3-(1H-1,3-benzodiazol-2-yl)-1H-pyrazol-5-yl]-4-(4-methylpiperazin-1-yl)benzamide] the “glucose lowering during PTT” value ([1]; normal C57 mice fasted overnight (16 h), 16 mg/kg p.o., three doses) was “ineffective at lowering glucose”, the “reduced food intake (trend)” value ([4]; db/db mice, follow-up study, vs vehicle) was 12% and the “plasma TG” value ([4]; male db/db mice, 6-h-fasted) was “no significant effects”. For the same molecule, the “plasma total cholesterol (TC)” value ([4]; male db/db mice, 6-h-fasted) was “no significant effects”, the ALT ([4]; male db/db mice) was “not affected” and the AST ([4]; male db/db mice) was “not affected”. The “hepatic histology (H&E)” value ([4]; male db/db mice) was “no apparent effect”, the “glucose levels during ITT” value ([4]; male db/db mice) was “significantly reduced glucose levels” and the blood glucose ([4]; male db/db mice, p.o. twice daily, ten days) was “reduced blood glucose to an extent similar to the PPARγ agonist rosiglitazone”. For the same molecule, the “weight loss (trend)” value ([4]; male db/db mice, ten days) was 5%, the insulin levels ([4]; male db/db mice, ten days, 6 h fast) was “did not significantly affect” and the “HOMA-IR index (worsening of insulin resistance over the study)” value ([4]; male db/db mice, ten days) was “staunched”. The HOMA-β ([4]; male db/db mice, ten days) was “tended to be improved”, the “effect on Foxo1 mRNA levels” value [2] was “did not affect” and the “cAMP/Dex-induced G6pc mRNA expression” value [2] was “significantly suppressed”. The “cAMP/Dex-induced Pck1 mRNA expression” value [2] was “significantly suppressed”, the body weight ([5]; day 10 compared to day 0) was “trend toward reduced body weight” and the “reduction in perigonadal fat pad weight” value ([5]; end of the study (day 11)) was over 50%. For the same molecule, the “glucose levels during PTT” value ([3]; LKO mice, 16 mg/kg/dose p.o.) was “failed to reduce glucose levels”, the IC50 [6] was over 10 µM and the CC50 at 24 h [7] was over 24 µM. The IC50 [8] was over 24 µM, the CL ([9]; male ICR mice, IV 1 mg/kg) was 22.7 mL/kg∗min and the AUCinf ([9]; male ICR mice, IV 1 mg/kg, plasma) was 1.86 μM∗h. It also gave an AUCinf ([9]; male ICR mice, PO 10 mg/kg, plasma) of 4.66 μM∗h, a Vd [9, 10] of 1.71 L/kg and a half-life [9, 10] of 73.8 min. It also gave a bioavailability ([9]; male, ICR, mouse, plasma, oral, 10 mg/kg) of 25.5%, a Cmax [9, 11] of 1620 nM and a Tmax [9, 11] of 40.2 min.

B1: FGF21: Human recombinant FGF21 (Sino Biological), fibroblast growth factor 21 (protein, UniProt Q9NSA1 29-209, looked up)
Fibroblast growth factor 21: HPIPDSSPLLQFGGQVRQRYLYTDDAQQTEAHLEIREDGTVGGAADQSPESLLQLKALKPGVIQILGVKTSRFLCQRPDGALYGSLHFDPEACSFRELLLEDGYNVYQSEAHGLPLHLPGNKSPHRDPAPRGPARFLPLPGLPPALPEPPGILAPQPPDVGSSDPLSMVGPSQGRSPSYAS
In the case of B1, the “plasma TG” value ([5]; 6-h fast) is reported as “significantly reduced”.
